Five compounds from ChEMBL document CHEMBL3272057, “Synthesis and structure-toxicity relationships of three new stable analogues of acetyl-seco-hemicholinium-3” (J Med Chem, 1976) can be followed below.

As usually defined, the LD50 is the dose expected to kill half of the subjects tested.

The test system of data set [1] is Mus musculus. Nature of the data set: (§1) Toxicity in ip dosed Charles River CD-1 albino mouse measured within 5 mins. Format: organism-based. The conditions noted are these: mouse, in vivo, 5 min.
A short description of data set [2]: as §1. Format: organism-based. The conditions noted are these: CD-1, mouse, in vivo.
Data set [3] deals with T1, Acetylcholinesterase (Bos taurus) (UniProt P23795).
T1 sequence (whole entry): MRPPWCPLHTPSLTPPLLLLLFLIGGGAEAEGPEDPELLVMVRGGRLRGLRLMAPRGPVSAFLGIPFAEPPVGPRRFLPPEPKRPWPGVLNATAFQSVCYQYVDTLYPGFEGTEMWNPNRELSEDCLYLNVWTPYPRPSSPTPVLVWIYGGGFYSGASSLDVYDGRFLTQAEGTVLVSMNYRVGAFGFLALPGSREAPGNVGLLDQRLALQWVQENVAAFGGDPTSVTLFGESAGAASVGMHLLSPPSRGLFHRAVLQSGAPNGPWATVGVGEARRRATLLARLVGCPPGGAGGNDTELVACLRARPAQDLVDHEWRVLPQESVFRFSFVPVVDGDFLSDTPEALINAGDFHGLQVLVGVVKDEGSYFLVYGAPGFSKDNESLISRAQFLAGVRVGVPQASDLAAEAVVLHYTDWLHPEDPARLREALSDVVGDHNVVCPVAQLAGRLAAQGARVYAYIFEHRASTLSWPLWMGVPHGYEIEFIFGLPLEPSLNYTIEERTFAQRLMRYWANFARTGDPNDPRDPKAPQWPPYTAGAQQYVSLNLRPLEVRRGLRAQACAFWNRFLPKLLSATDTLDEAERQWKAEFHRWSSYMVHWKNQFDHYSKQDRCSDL
Nature of the data set: Binding affinity to bovine erythrocyte acetylcholinesterase in water at pH 7.4 at 100 x 10^-5 M measured immediately by UV-spectra analysis. The method, boiled down: (§2)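 Test solutions 100 × 10⁻⁵ M in pH 7.4 buffered water. UV spectrum recorded against identically buffered water reference. 0.1 ml of bovine erythrocyte acetylcholinesterase (40 μ/ml, pH 7.4 buffer) was added to 1-ml sample and reference, giving an enzyme level similar to blood. Spectrum recorded immediately, then again after incubation at 37° for 6 h. Shift in λmax was read.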

For data set [4], the system named is Mus musculus. Nature of the data set: Toxicity in ip dosed Charles River CD-1 albino mouse assessed as reduction of cardiac contraction. Type of data set: organism-based, Heart. The conditions noted are these: in vivo.
A short description of data set [5]: Ratio of hemicholinium-3 LD50 to compound LD50 for toxicity in ip dosed Charles River CD-1 albino mouse measured within 5 mins. The conditions noted are these: CD-1, mouse, in vivo. Type of data set: organism-based.
Data set [6] concerns Mus musculus. Nature of the data set: Toxicity in ip dosed Charles River CD-1 albino mouse assessed as increase of peristalsis of small intestine. The conditions noted are these: in vivo. Type of data set: organism-based.
In data set [7] the target is T1, Acetylcholinesterase (Bos taurus). The data set can be described thus: Binding affinity to bovine erythrocyte acetylcholinesterase in water at pH 7.4 at 100 x 10^-5 M up to 6 hrs by UV-spectra analysis. The method, boiled down:
as §2

Data set [8] can be described thus: Toxicity in ip dosed Charles River CD-1 albino mouse assessed as mortality at >LD95 in presence of choline. Type of data set: organism-based. The conditions noted are these: CD-1, mouse, in vivo, read-out: Activity. The method, boiled down: (§3)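 CD-1 male mice. Choline (20 mg/kg) or neostigmine (0.2 mg/kg) was given ip 1 min before an ip >LD95 dose of compound in saline. Read-out was % mortality.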

Data set [9] is described as follows: Chemical stability of the compound in deuterium oxide solutions at slightly acidic condition up to 48 hrs by NMR analysis. Type of data set: physicochemical.
Data set [10] in a line: Chemical stability of the compound in water at pH 7.4 up to 48 hrs by NMR analysis. Type of data set: physicochemical. The conditions noted are these: buffer, pH 7.4, 48 h.
Data set [11] in a line: Chemical stability of the compound in deuterium oxide solutions at pH 7.4 up to 48 hrs by NMR analysis. Format: physicochemical. The conditions noted are these: buffer, pH 7.4, 48 h.
Data set [12] can be described thus: Toxicity in ip dosed Charles River CD-1 albino mouse assessed as mortality at >LD95 in presence of neostigmine. Type of data set: organism-based. The conditions noted are these: CD-1, mouse, in vivo, read-out: Activity. The method, boiled down:
as §3

Data set [13] is described as follows: Chemical stability of the compound in water at slightly acidic condition up to 48 hrs by NMR analysis. Type of data set: physicochemical. The conditions noted are these: buffer.

Calls of active or inactive are those of the source. The calls are words filed in the database; no cut-off is given here.

On to `CC(=O)OCC[N+](C)(C)CC(=O)c1ccc(-c2ccc(C(=O)C[N+](C)(C)CCOC(C)=O)cc2)cc1.[Br-].[Br-]`, for which the LD95 in data set [1] was found to be 0.4 mg/kg. This compound yielded an LD50 at 5 min in [2] of 0.125 mg/kg. Moreover, in data set [3], the result was Active. In addition, the Activity entry in [4] was “Non-toxic”; in data set [6], “Toxic”. In addition, the selectivity ratio at 5 min in data set [5] was determined as 1.
For the compound `CC(=O)CCC[N+](C)(C)CC(=O)c1ccc(-c2ccc(C(=O)C[N+](C)(C)CCCC(C)=O)cc2)cc1.[Br-].[Br-]`, the LD95 in data set [1] was determined as 4.6 mg/kg. In addition, the LD50 at 5 min in [2] was 3.1 mg/kg. Moreover, the result in [7] was inactive. Moreover, the results for the mortality in data set [8] and in data set [12] were 0% and 70%, respectively. For the same compound, the Stability entry in data set [9], in data set [10], in data set [11] and in data set [13] was “Stable” in each case. Moreover, the Activity result was “Non-toxic” in data set [4] and “Toxic” in [6]. The selectivity ratio at 5 min in [5] was 23.8.
The compound `CCOCC[N+](C)(C)CC(=O)c1ccc(-c2ccc(C(=O)C[N+](C)(C)CCOCC)cc2)cc1.[Br-].[Br-]` registered an LD95 in [1] of 2.67 mg/kg. In addition, the LD50 at 5 min in data set [2] stood at 1.84 mg/kg. Besides, in [7], the outcome was inactive. For the same compound, the results for the mortality in data set [8] and in data set [12] were 0% and 80%, respectively. The Stability result in data set [9], in data set [10], in data set [11] and in data set [13] was “Stable” each time. Besides, the Activity entry in data set [4] is reported as “Non-toxic”; in [6], “Toxic”. Also, the selectivity ratio at 5 min in data set [5] was found to be 14.2.
In the case of `CCCCC[N+](C)(C)CC(=O)c1ccc(-c2ccc(C(=O)C[N+](C)(C)CCCCC)cc2)cc1.[Br-].[Br-]`, the LD95 in data set [1] was 5.8 mg/kg. In addition, the LD50 at 5 min in data set [2] was 5.6 mg/kg. Also, the outcome in data set [7] was inactive. Moreover, the mortality in data set [8] came to 30%; in [12] it was 80%. The Stability result in [9], in [10], in [11] and in data set [13] was “Stable” throughout. Besides, the Activity result in [4] is recorded as “Non-toxic”; in data set [6] it was “Toxic”. The selectivity ratio at 5 min in data set [5] was 43.1.
Turning to `C[N+]1(C)CCOC(O)(c2ccc(-c3ccc(C4(O)C[N+](C)(C)CCO4)cc3)cc2)C1` (configuration not stated) [HEMICHOLINIUM-3], the LD95 in data set [1] worked out at 0.2 mg/kg. In data set [2], the LD50 at 5 min stood at 0.13 mg/kg. In data set [7], the outcome was inactive. Also, the Activity result in data set [4] is on record as “Non-toxic”; in data set [6], “Toxic”.
